Data as given in ChEMBL document CHEMBL1121601, “Synthesis and anxiolytic activity of a series of pyrazino[1,2-a][1,4]benzodiazepine derivatives” (J Med Chem, 1980).
pIC50: −log10 of the molar value. The source made the active and inactive calls. The rule behind the calls is not given here.

Legend:
[1] = Compound was evaluated for in vitro inhibition of histamine activated adenylate cyclase in guinea pig cerebral cortex; format: functional, tissue-based, Cavia porcellus
In short: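 Cell-free vesicle preparation from guinea pig cerebral cortex, preincubated with [³H]adenine to label the endogenous ATP pool as [³H]ATP. Test agents were then assessed for blocking histamine activation of adenylate cyclase.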

[2] = molecular target: GABA-A receptor; anion channel; experiment: Displacement of [3H]diazepam from GABA-A receptor in rat synaptosomal membranes; format: cell membranes, Membrane
In short: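 Test agents over a wide concentration range, triplicate tubes per concentration. […] IC50 for inhibition of specific binding read graphically.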

Rattus norvegicus [3] = experiment: Ability to reduce the incidence of metrazole-induced seizures in rats (administered perorally or at standard dose of 30 mg/kg ); Inactive; format: functional, organism-based; set-up: dose 30 mg/kg
Rattus norvegicus [4] = species: Rattus norvegicus; experiment: Ability to inhibit the uptake of serotonin (5-HT) by crude synaptosomes from rat whole brain; format: functional
In short: (§1)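 Crude synaptosomes from rat whole brain, per Thornberg and Moore with minor changes. Incubated 5 or 15 min with L-[3H]norepinephrine (20 or 21.2 nM unless otherwise specified) or [3H]serotonin (9.2-14 nM unless otherwise specified). Test agents dissolved in ethanol; final ethanol 1% (v/v).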

Rattus norvegicus [5] = species: Rattus norvegicus; experiment: Ability to inhibit the uptake of norepinephrine (NE) by crude synaptosomes from rat whole brain; format: functional; in short: as §1
[6] = molecular target: Tyrosine 3-monooxygenase (Rattus norvegicus) (UniProt P04177); experiment: Compound was tested to block the inhibition of tyrosine hydroxylase by apomorphine at 1 uM
Tyrosine 3-monooxygenase (Rattus norvegicus), sequence (P04177 whole entry): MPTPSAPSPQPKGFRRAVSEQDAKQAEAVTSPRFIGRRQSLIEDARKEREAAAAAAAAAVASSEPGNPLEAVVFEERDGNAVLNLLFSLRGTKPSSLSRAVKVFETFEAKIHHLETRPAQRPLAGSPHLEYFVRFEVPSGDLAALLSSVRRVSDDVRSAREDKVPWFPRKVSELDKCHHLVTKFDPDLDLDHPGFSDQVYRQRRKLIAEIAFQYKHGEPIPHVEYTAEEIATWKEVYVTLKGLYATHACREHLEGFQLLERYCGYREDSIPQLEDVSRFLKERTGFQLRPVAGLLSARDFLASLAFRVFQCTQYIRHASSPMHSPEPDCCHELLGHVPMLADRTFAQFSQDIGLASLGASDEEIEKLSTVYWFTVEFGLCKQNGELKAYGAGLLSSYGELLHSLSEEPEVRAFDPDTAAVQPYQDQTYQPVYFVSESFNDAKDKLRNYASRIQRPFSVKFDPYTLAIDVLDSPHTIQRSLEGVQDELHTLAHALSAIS
In short: (§2)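 Tyrosine hydroxylase in synaptosomes, run essentially per Bronaugh and co-workers. Percent prevention of apomorphine inhibition = (% control activity with compound + Apo − % control with Apo)/(% control with compound alone − % control with Apo) × 100.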

[7] = molecular target: Tyrosine 3-monooxygenase (Rattus norvegicus) (UniProt P04177); experiment: Compound was tested to block the inhibition of tyrosine hydroxylase by apomorphine at 10 uM; in short: as §2

SMILES: CN1CCN2c3ccc(Cl)cc3C(c3ccccc3)=NCC2C1 (stereo not drawn)
- pIC50 [1]: 5.05
- pIC50 [2]: 5.05
- ED50 (Rattus norvegicus [3]): inactive

SMILES: CN(C)CCCN1c2ccccc2CCc2ccc(Cl)cc21 [CLOMIPRAMINE]
- pIC50 (Rattus norvegicus [4]): 6.12
- pIC50 [1]: 5.36
- pIC50 (Rattus norvegicus [5]): 5.02

SMILES: CC1=NCC2CN(C)CCN2c2ccc(Cl)cc21 (stereo not drawn)
- pIC50 [1]: 5.30
- pIC50 [2]: < 4.00
- ED50 (Rattus norvegicus [3]): inactive

SMILES: CNCCCN1c2ccccc2CCc2ccccc21 [DESIPRAMINE]
- pIC50 (Rattus norvegicus [4]): 5.19
- pIC50 [1]: 4.98
- pIC50 (Rattus norvegicus [5]): 7.10

SMILES: CC(=O)N1Cc2c(ccc(Cl)c2-c2ccccc2)N2CCN(C)CC2C1 (stereo not drawn)
- pIC50 [2]: < 4.00
- ED50 (Rattus norvegicus [3]): inactive

SMILES: CN1CCN2c3ccc(Cl)c(-c4ccccc4)c3CNCC2C1 (stereo not drawn)
- pIC50 [1]: < 4.30
- pIC50 [2]: < 4.00
- ED50 (Rattus norvegicus [3]): inactive

SMILES: O=C(CCCN1CCC(O)(c2ccc(Cl)cc2)CC1)c1ccc(F)cc1
- inhibition [6]: 28%

SMILES: CN1CCN2c3ccc(Cl)cc3C(c3ccc(Cl)cc3)=NCC2C1 (stereo not drawn)
- pIC50 [1]: < 4.30
- inhibition [7]: 10%
- pIC50 [2]: < 4.00
- ED50 (Rattus norvegicus [3]): inactive

SMILES: CN1CCN2c3ccc(Cl)cc3C(c3ccccc3Cl)=NCC2C1 (stereo not drawn)
- pIC50 (Rattus norvegicus [4]): 4.35
- pIC50 [1]: 4.52
- pIC50 [2]: 6.10
- pIC50 (Rattus norvegicus [5]): 4.52

SMILES: CN1C(=O)CN=C(c2ccccc2)c2cc(Cl)ccc21
- inhibition [6]: 23%

SMILES: CN1CCN2c3ccc(Cl)cc3C(Cc3ccccc3)=NCC2C1 (stereo not drawn)
- pIC50 [1]: < 4.30
- pIC50 [2]: < 4.00
- ED50 (Rattus norvegicus [3]): inactive

SMILES: CN1CCN2c3ccccc3Cc3ccccc3C2C1 (stereo not drawn) [MIANSERIN]
- pIC50 (Rattus norvegicus [4]): 4.46
- pIC50 [1]: 6.72
- pIC50 (Rattus norvegicus [5]): 4.44
